Consider 14 compounds from PubChem BioAssay.

The source made the active and inactive calls.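 The calls were made as follows, unless noted: active = inhibition of the reporter signal at or above 50%; inactive = inhibition below 50%.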

Test [1] is described as follows: inhibitors of TNFa-induced NFkB p65 translocation, primary screen, imaging, HUVEC, MLSMR starter and 10KST1 sets (AID 438;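 active = inhibition above 20% together with a positive visual image hit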;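 also: compound added about 3h40 before a 20 min TNFalpha stimulation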;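 as to inhibition: signal is the nuclear over cytoplasmic p65 intensity ratio per well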). Particulars: HUVEC TNFa-induced p65 nuclear translocation; cell count: measured here: nuclei count (cytotoxicity indicator), at 2.08 µM; inhibition: at 2 µM, stronger effect = higher value, 0% TNFa-plus-vehicle, 100% no-TNFa wells.
Test [2] is described as follows: inhibitors of mutant huntingtin aggregation, primary screen, imaging, exon1htt(103Q)mCFP cells, high-content imaging (AID 483;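 active = visual image review flags a hit and inhibition of aggregation exceeds 20%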;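 also: compound exposure lasted 3 days before fixation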;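 as to nuclei count: percent of the per-plate median nuclei count of sample wells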). Particulars: exon1htt(103Q)mCFP cell line, aggregate imaging, at 2 µM; inhibition of aggregation: stronger effect = higher value; nuclei count: measured here: cell count, toxicity.
Test [3] can be described thus: inhibitors of E-selectin induction by TNFa, primary screen, imaging, HUVEC, immunofluorescence, MLSMR starter and 10KST1 sets (AID 487;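 active = visually confirmed hit in the image check and inhibition above 20%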;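 as to inhibition: signal is fraction of cell area covered by stained E-selectin grains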;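 as to nuclei count: 100% = median nuclei count of all wells on the same plate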). The settings on record: HUVEC TNFalpha-induced E-selectin immunofluorescence imaging, at 2 µM; inhibition: stronger effect = higher value; nuclei count: measured here: cell number, toxicity.
Test [4] addresses Voltage-gated potassium channel subunit beta-2 (Rattus norvegicus) (UniProt P62483). In words: KvBeta enzyme negative modulators, primary screen, biochemical, NADPH fluorescence (AID 622;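 active = fluorescence slope higher than the sample average by over 3 SD, cut at about -0.22 in these data, passing the limit was not always enough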;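 also: slope of raw intensity against log time taken from 70 to 1610 s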). The settings on record: recombinant KvBeta, 4-cyanobenzaldehyde reduction, at 10 µM, stronger effect = higher value.
Test [5] has the same target. In words: KvBeta positive modulators, primary screen, biochemical, NADPH fluorescence (AID 623;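 active = NADPH fluorescence slope more negative than the mean of all samples by about 3 SD, 99.7% confidence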;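 also: fluorescence intensity change per second fitted from 20 to 320 s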). The settings on record: Recombinant KvBeta, NADPH fluorescence decrease slope, 10 min; at 10 µM; stronger effect = lower value.
The target in test [6] is Muscarinic acetylcholine receptor M4 (Homo sapiens) (UniProt P08173). In words: compounds altering M4/GIRK thallium flux, either direction, primary screen, M4 allosteric agonist project, cell-based, HEK293 M4/GIRK, BTC-AM (AID 625;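 active = fluorescence slope after compound addition differing from the mean of all tested samples at 99.7% confidence, mostly higher but some lower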;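 also: thallium influx through GIRK channels coupled to M4 in HEK293 cells with BTC-AM dye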). The settings on record: at 10 µM, actives lie on both sides. In short, it runs like this: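 Material – HEK293 cells with M4 receptor and GIRK channels · Buffer or medium – pH 7.3 thallium assay buffer · Doses – one dose, 10 µM final · Timing – cells overnight at 37 °C, BTC-AM loading 1 h, reads 2 min total · Measured by – kinetic fluorescence with BTC-AM dye · Controls – carbachol and DMSO controls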

Test [7] can be described thus: inhibitors of Sendai virus-induced IRF3 signaling, primary screen, TLR/RLR signaling modifier project, cell-based, Sendai virus stimulus, luciferase, 10K MLSCN set (AID 602276;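 active = inhibition at or above 50% at 10 µM; inactive = inhibition below 50%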;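 also: firefly luciferase from ISG56 promoter only with Renilla not read in this screen; 0% = Sendai virus plus DMSO and 100% = medium plus DMSO without virus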). The settings on record: HEK293 RL24 IRF3 luciferase reporter, at 10 µM, stronger effect = higher value.
Test [8] in a line: inhibitors of poly I:C-induced TLR3 signaling, primary screen, cell-based, poly I:C stimulus, luciferase, 10K MLSCN set (AID 602277). The settings on record: HEK293-TLR3 RL24 IRF3 luciferase reporter, at 10 µM, stronger effect = higher value.

Chain of Voltage-gated potassium channel subunit beta-2 (Rattus norvegicus) (P62483 whole entry, looked up): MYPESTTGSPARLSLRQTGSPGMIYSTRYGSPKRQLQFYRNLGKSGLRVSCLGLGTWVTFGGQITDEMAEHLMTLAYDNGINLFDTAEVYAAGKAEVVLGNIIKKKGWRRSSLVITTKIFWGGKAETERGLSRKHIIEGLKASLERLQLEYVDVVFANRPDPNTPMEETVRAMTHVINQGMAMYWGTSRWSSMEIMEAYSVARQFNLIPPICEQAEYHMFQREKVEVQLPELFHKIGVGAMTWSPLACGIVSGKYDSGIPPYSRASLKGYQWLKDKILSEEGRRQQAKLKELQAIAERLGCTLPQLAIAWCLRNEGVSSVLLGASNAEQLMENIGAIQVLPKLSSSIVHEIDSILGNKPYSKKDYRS
Chain of Muscarinic acetylcholine receptor M4 (Homo sapiens) (P08173 whole entry, looked up): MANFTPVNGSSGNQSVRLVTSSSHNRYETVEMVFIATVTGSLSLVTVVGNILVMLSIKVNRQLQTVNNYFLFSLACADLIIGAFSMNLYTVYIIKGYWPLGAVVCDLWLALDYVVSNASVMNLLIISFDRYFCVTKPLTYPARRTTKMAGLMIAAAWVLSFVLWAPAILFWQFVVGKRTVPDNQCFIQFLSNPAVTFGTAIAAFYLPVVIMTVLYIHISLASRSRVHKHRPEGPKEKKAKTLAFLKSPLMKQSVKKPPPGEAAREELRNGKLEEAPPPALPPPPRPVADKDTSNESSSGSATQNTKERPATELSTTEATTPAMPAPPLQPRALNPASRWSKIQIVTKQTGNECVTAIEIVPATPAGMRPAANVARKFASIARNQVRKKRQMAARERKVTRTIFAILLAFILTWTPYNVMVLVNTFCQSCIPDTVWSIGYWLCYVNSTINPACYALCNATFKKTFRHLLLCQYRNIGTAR

As to `CSc1nc(NC(C)(C)C)nc(Oc2ccc(=O)[nH]n2)n1`, in test [1], the cell count amounted to 356. Also, the inhibition is -6.2% (inactive) in test [1], -29.6% (inactive) in test [3], 12.8% (inactive) in test [7] and 11.8% (inactive) in test [8]. The inhibition of aggregation in test [2] is 10.5% (inactive). Besides, the nuclei count in test [2] was 86.5%; in test [3], 107%. The fluorescence slope was -0.594 (inactive) in test [4] and 0.0039 (inactive) in test [6]. In addition, the NADPH fluorescence slope in test [5] is 1.9e-06 (inactive).

Take `CC(=O)c1ccc(NC(=O)c2noc3c2CCCCC3)cc1`: the cell count in test [1] was found to be 214. Besides, the inhibition in test [1] was 2.3% (inactive); in test [3], -10.4% (inactive); in test [7], -32.5% (inactive); in test [8], -114% (inactive). Further, the inhibition of aggregation in test [2] was -0.6% (inactive). Besides, the nuclei count in test [2] came out at 108%; in test [3], 118%. Besides, the fluorescence slope in test [4] was -0.512 (inactive); in test [6] it was 0.00493 (inactive). In addition, in test [5], the NADPH fluorescence slope is -6e-05 (inactive).

Consider `Cc1cccc(C(=O)N2CCN(C(=O)c3cccc(C)c3)C(C)C2)c1` (centres undefined), for which the cell count in test [1] came out at 394. The inhibition was -3.8% (inactive) in test [1], -31.8% (inactive) in test [3], -15.5% (inactive) in test [7] and -12% (inactive) in test [8]. For the same compound, the inhibition of aggregation in test [2] is 3.6% (inactive). Also, the values for the nuclei count in test [2] and in test [3] were 113% and 114%, respectively. Also, the fluorescence slope in test [4] is -0.311 (inactive); in test [6], 0.00692 (inactive). For the same compound, in test [5], the NADPH fluorescence slope is 1.4e-05 (inactive).

For `COCCN1C(=O)C(=O)/C(=C(/O)c2ccc(OC(C)C)cc2)C1c1cccnc1` (centres undefined), the cell count in test [1] stood at 644. Also, the inhibition in test [1] is -4.7% (inactive); in test [3] it was 19.8% (inactive); in test [7], 17.3% (inactive); in test [8] it was 19.8% (inactive). For the same compound, in test [2], the inhibition of aggregation is -7.9% (inactive). Besides, the nuclei count in test [2] was determined as 116%; in test [3], 104%. For the same compound, the results for the fluorescence slope in test [4] and in test [6] were -0.422 (inactive) and 0.00536 (inactive), respectively. Moreover, in test [5], the NADPH fluorescence slope is -1.5e-05 (inactive).

Consider `COc1ccc(N(CC(=O)N2CCN(Cc3ccc4c(c3)OCO4)CC2)S(C)(=O)=O)cc1OC`, for which the cell count in test [1] came to 359. The inhibition in test [1] was 5% (inactive); in test [3], -52.6% (inactive); in test [7] it was 21.2% (inactive); in test [8] it was 20.2% (inactive). In test [2], the inhibition of aggregation was 2.1% (inactive). The nuclei count in test [2] came out at 120%; in test [3] it was 112%. Also, the figures for the fluorescence slope in test [4] and in test [6] were -0.538 (inactive) and 0.00506 (inactive), respectively. Besides, the NADPH fluorescence slope in test [5] is -1.7e-05 (inactive).

For the compound `OCC#CCSc1nnc(-c2ccccc2Br)o1`, the cell count in test [1] is 390. The inhibition in test [1] is -5.2% (inactive); in test [3], -111% (inactive); in test [7], -9.39% (inactive); in test [8], -45.2% (inactive). In addition, in test [2], the inhibition of aggregation is -3.5% (inactive). The nuclei count in test [2] is 110%; in test [3], 132%. Further, the fluorescence slope in test [4] is -0.515 (inactive); in test [6], 0.00341 (inactive). In test [5], the NADPH fluorescence slope is -0.000137 (inactive).

In the case of `COc1ccc(C2=Nn3c(nnc3-c3cccnc3)SC2)cc1`, the cell count in test [1] worked out at 367. Besides, the inhibition in test [1] was -0.8% (inactive); in test [3], 25.5% (inactive); in test [7], 5.59% (inactive); in test [8], 7.82% (inactive). Moreover, the inhibition of aggregation in test [2] is 6.7% (inactive). Also, the nuclei count in test [2] was found to be 104%; in test [3], 109%. For the same compound, the values for the fluorescence slope in test [4] and in test [6] were -0.464 (inactive) and 0.00808 (inactive), respectively. Besides, the NADPH fluorescence slope in test [5] is 1.1e-05 (inactive).

For the compound `COc1ccc(C(=O)Nn2c(SCC(=O)NCC3CCCO3)nc3ccccc3c2=O)cc1` (centres undefined), the cell count in test [1] is 512. Also, the inhibition was -3.6% (inactive) in test [1], -60.6% (inactive) in test [3], 15.1% (inactive) in test [7] and 49.1% (inactive) in test [8]. For the same compound, the inhibition of aggregation in test [2] was 13.2% (inactive). Moreover, the values for the nuclei count in test [2] and in test [3] were 103% and 106%, respectively. In addition, the fluorescence slope was -0.511 (inactive) in test [4] and 0.00522 (inactive) in test [6]. Also, the NADPH fluorescence slope in test [5] was -6.1e-05 (inactive).

On to `Cn1c(=O)c2c(nc(N3CCCCC3)n2CCSc2nc3ccccc3o2)n(C)c1=O`, for which the cell count in test [1] was found to be 248. Besides, the inhibition is -3.6% (inactive) in test [1], 28.4% (inactive) in test [3], -13.5% (inactive) in test [7] and -11.3% (inactive) in test [8]. Further, the inhibition of aggregation in test [2] is 2.8% (inactive). The results for the nuclei count in test [2] and in test [3] were 71.3% and 94.2%, respectively. Besides, the fluorescence slope was -0.451 (inactive) in test [4] and 0.00597 (inactive) in test [6]. The NADPH fluorescence slope in test [5] was 4.5e-05 (inactive).

Turning to `CC(=O)Nc1cccc(NC(=O)CSc2nnnn2C(C)C)c1`, the cell count in test [1] was 638. Also, the inhibition in test [1] is 1.6% (inactive); in test [3], -46.4% (inactive); in test [7], 12.9% (inactive); in test [8], 12.5% (inactive). The inhibition of aggregation in test [2] is 13.7% (inactive). For the same compound, the results for the nuclei count in test [2] and in test [3] were 62.3% and 120%, respectively. The results for the fluorescence slope in test [4] and in test [6] were -0.436 (inactive) and 0.00495 (inactive), respectively. Besides, the NADPH fluorescence slope in test [5] was -2.6e-05 (inactive).

With `Cn1cc(CC(=O)Nc2cccc(C#N)c2)c2ccccc21`, the cell count in test [1] worked out at 414. In addition, the inhibition was -0.7% (inactive) in test [1], 13.7% (inactive) in test [3], 3.88% (inactive) in test [7] and -0.551% (inactive) in test [8]. The inhibition of aggregation in test [2] was 23.9% (inactive). The nuclei count in test [2] came out at 83.5%; in test [3], 97.2%. Moreover, the fluorescence slope in test [4] was -0.47 (inactive); in test [6] it was 0.00535 (inactive). In addition, in test [5], the NADPH fluorescence slope was -1.8e-05 (inactive).

Consider `O=C(Cn1cccc1)N1CCN(C(c2ccccc2)c2ccccc2)CC1`, for which the cell count in test [1] was found to be 337. The inhibition in test [1] is -8.9% (inactive); in test [3], -52.8% (inactive); in test [7], 13.3% (inactive); in test [8], 22% (inactive). Further, the inhibition of aggregation in test [2] was -11.9% (inactive). For the same compound, the figures for the nuclei count in test [2] and in test [3] were 110% and 107%, respectively. Further, the results for the fluorescence slope in test [4] and in test [6] were -0.213 (inactive) and 0.00614 (inactive), respectively. In addition, in test [5], the NADPH fluorescence slope was -1.1e-05 (inactive).

For the compound `COc1ccc(C(C(C(=O)c2cccs2)N2CCOCC2)N2CCOCC2)cc1OC` (centres undefined), the cell count in test [1] came to 704. Also, the inhibition is 3.6% (inactive) in test [1], 15.2% (inactive) in test [3], 8.73% (inactive) in test [7] and 2.75% (inactive) in test [8]. Further, the inhibition of aggregation in test [2] was 6.6% (inactive). Moreover, the nuclei count in test [2] was 115%; in test [3], 106%. Besides, the figures for the fluorescence slope in test [4] and in test [6] were -0.603 (inactive) and 0.00372 (inactive), respectively. Also, in test [5], the NADPH fluorescence slope was -3.1e-05 (inactive).

For the compound `CCn1c(SCC(N)=O)nc2c1c(=O)n(C)c(=O)n2C`, the cell count in test [1] turned out to be 226. Further, the inhibition was 4.9% (inactive) in test [1], -57.2% (inactive) in test [3], 17.5% (inactive) in test [7] and 21.1% (inactive) in test [8]. The inhibition of aggregation in test [2] is 20.7% (inactive). For the same compound, the nuclei count in test [2] was found to be 80.1%; in test [3] it was 152%. The fluorescence slope in test [4] is -0.422 (inactive); in test [6] it was 0.00578 (inactive). Also, the NADPH fluorescence slope in test [5] was 2.5e-05 (inactive).
